Shown are actives, neighbours in structure and some others; about 4.9% of the full set was active somewhere.
STAT1 act: STAT1 signaling activation. NIH 3T3 STAT1-luciferase reporter, IFN-gamma, luminescence; 100% = IFN-gamma alone, no compound. activation (% of control), % at 5.5 µM. actives 2.6% (n = 200,000). AID 932;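 active = activation above the screen-wide mean activation plus 3 SD, cut at about 130% in these data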;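 note: raw ratio to IFN-gamma control signal so 100% means no change and 0% no light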
FLuc stim CS: affects firefly luciferase, flagging false hits in luciferase stimulation screens. 200,000 tested, under 10 active. activation factor at 10 µM. P08659. AID 1027. ATPlite luciferase biochemical, luminescence, 10 min; 0 = ATP-free wells, 1 = DMSO control;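 active = luciferase activation factor, scaled between plate controls, of at least 2 with compound at 10 µM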
Target sequence (P08659 whole entry, looked up): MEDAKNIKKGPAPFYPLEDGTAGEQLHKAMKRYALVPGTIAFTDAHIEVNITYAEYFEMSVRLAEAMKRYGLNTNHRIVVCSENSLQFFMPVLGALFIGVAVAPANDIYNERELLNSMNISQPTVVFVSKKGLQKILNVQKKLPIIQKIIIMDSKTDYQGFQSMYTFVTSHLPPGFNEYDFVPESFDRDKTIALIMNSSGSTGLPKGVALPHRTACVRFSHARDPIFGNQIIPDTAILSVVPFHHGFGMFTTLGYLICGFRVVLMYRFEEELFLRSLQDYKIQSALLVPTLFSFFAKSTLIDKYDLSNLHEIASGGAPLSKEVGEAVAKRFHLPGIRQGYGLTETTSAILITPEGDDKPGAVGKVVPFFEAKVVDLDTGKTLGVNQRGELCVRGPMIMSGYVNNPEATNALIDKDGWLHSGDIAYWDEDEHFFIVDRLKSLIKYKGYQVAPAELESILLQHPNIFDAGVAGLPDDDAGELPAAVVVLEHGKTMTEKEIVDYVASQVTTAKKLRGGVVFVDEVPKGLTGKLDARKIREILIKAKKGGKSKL
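System: Luciferase/luciferin detection reagent, cell-free biochemical luciferase assay | Medium: PBS buffer for ATP | Dosing: Test compounds dosed from 2 mM stocks in 100% DMSO | Timing: 10 min at ambient temperature | Signal: Luminescence measurement of luciferase light output | Evaluation: Luciferase activation, seen as luminescence increase over controls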
STAT3 activator: activators of IL-6 induced STAT3 signaling | U3A cells, IL-6 STAT3-luciferase reporter, luminescence; 100% = signal with IL-6 EC80 alone | activation (% of control), % at 5.6 µM | actives 0.91% (n = 190,000) | AID 871;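 active = activation above the screen-wide mean of compound activation plus 3 SD, cut at about 130% in these data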;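 note: 0% = background luminescence of wells with medium and substrate only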
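Material: STAT3-luciferase reporter U3A cells; Probe or stimulus: IL-6 (33 ng/mL); Incubation: compound pre-incubation 1 h before IL-6, then 6 h stimulation at 37 °C; Technique: luminescence from STAT3-driven luciferase reporter; Evaluation: % activation versus median of IL-6-stimulated wells; Controls: IL-6-only high control.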
STAT1 inh: reduces IFN-gamma driven STAT1 reporter signal; NIH 3T3 STAT1-luciferase reporter, luminescence; inhibition, % at 5.5 µM; actives 0.35% (n = 200,000);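 active = inhibition above a set limit, the mean inhibition across all tested compounds plus 3 SD, cut at about 34% in these data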;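 note: 0% = IFN-gamma with DMSO and 100% = IFN-gamma with 300 µM nifuroxazide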
STAT3 blocker: reduces IL-6 driven STAT3 reporter signal; inhibition, % at 5.5 µM; AID 862; U3A cells, IL-6 STAT3-luciferase reporter, luminescence; host cell line lacks STAT1; actives 0.89% (n = 190,000);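 active = inhibition above the mean inhibition across all screened compounds plus 3 SD, cut at about 44% in these data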;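 note: 0% = DMSO only wells and 100% = 100 µM nifuroxazide control wells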
FLuc inh counter: Photinus pyralis luciferase inhibition counter-screen. P08659. inhibition, % at 10 µM. ATPLite firefly luciferase biochemical luminescence, 10 min. AID 1006. actives 1.5% (n = 200,000);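 active = inhibition above about 50% when tested at 10 µM, limit read from the data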
* hit, by the source's call; . = no result given.

SMILES | STAT1 act | FLuc stim CS | STAT3 activator | STAT1 inh | STAT3 blocker | FLuc inh counter
COc1cc(C=O)ccc1OCCCOc1ccccc1[N+](=O)[O-] | 130* | 1 | 109 | -34 | -10 | -2
O=C(COC(=O)c1n[nH]c2ccccc12)NC(=O)NC1CCCC1 | 101 | 1.1 | 100 | -1 | 4 | -6
CN(N=Nc1ccc([N+](=O)[O-])cc1)c1ccccc1 | 139* | 0.9 | 83 | -44 | 24 | 5
COc1ccc(/C=C/c2noc(-c3ccccc3O)n2)cc1 | 100 | 0.5 | 94 | 0 | 10 | 54*
S=C1NC2(CCCCCC2)N=C1c1ccccc1 | 107 | 1 | 106 | -10 | 2 | -4
O=C(CSc1nccc(=O)[nH]1)NCc1ccc(Cl)cc1 | 103 | 1 | 106 | -3 | -1 | -2
O=[N+]([O-])c1cccc(C(=Nc2ccccc2)NO)c1 | 96 | 1 | 82 | 4 | 23 | -4
Cc1c(/C(O)=C2/C(=O)C(=O)N(CCN3CCOCC3)C2c2cccs2)cnn1-c1ccccc1 (stereo not drawn) | 143* | 0.9 | 101 | -46 | 1 | 9
COC(=O)c1sccc1NC(=O)Cc1ccc(Br)cc1 | 100 | 1 | 95 | 0 | 6 | 1
COc1ccc(C)cc1N(C(=O)c1ccccc1)c1nc2ccccc2s1 | 105 | 1 | 127 | -6 | -27 | -3
O=S(=O)(/N=C(/Nc1ccc(F)c(F)c1F)c1ccccc1)c1ccccc1 | 106 | 1 | 106 | -7 | -7 | -3
CC12CCCCN1CCCc1c2[nH]c2ccccc12 (stereo not drawn) | 105 | 1.1 | 136* | -5 | -36 | -7
Cc1ccc(-n2nc3ccc(NC(=O)/C=C/c4ccco4)cc3n2)cc1 | 124 | 0.9 | 104 | -27 | -7 | 7
Cc1nn(-c2ccccc2)c(Cl)c1C(=O)N(C)c1nc(-c2ccc(F)cc2)cs1 | 113 | 1 | 100 | -15 | 0 | 0
Nc1nnc(-c2cc3ccccc3oc2=O)s1 | 131* | 0.8 | 104 | -33 | -4 | 16
COC(=O)c1cccc(NC(=O)c2ccc3c(c2)C(=O)N(CC2CCCO2)C3=O)c1 (stereo not drawn) | 101 | 0.9 | 97 | -3 | 5 | 7
CC(=O)c1c(C)[nH]c(C(=O)OCC(=O)N2CCc3ccccc32)c1C | 114 | 0.9 | 93 | -15 | 12 | 6
Cc1cc(/C=C2\NC(=S)N(C)C2=O)ccc1N1CCCC1 | 138* | 0.9 | 106 | -42 | 5 | 11
CCOc1ccc(C2c3[nH]c4ccccc4c3CCN2C(=O)Cn2cncn2)cc1 (stereo not drawn) | 90 | 1 | 107 | 9 | -5 | -4
O=c1c(Cl)c(N2CCCCC2)cnn1-c1nc2ccccc2[nH]1 | 35 | 0 | 13 | 71* | 103* | 97*
COc1ccc(C/C(C)=N/NC(=O)c2cccnc2)cc1 | 109 | 1 | 107 | -10 | -10 | -2
O=c1c(-c2ccc3c(c2)OCCO3)coc2cc(O)cc(O)c12 | 119 | 0.4 | 93 | -21 | 12 | 62*
CN(C)c1ccc(NC(=O)c2ccc3nsnc3c2)cc1 | 144* | 0.6 | 84 | -48 | 26 | 37
Cc1ccccc1Nc1nnc(SCC2CCCCO2)s1 (stereo not drawn) | 129* | 0.4 | 100 | -30 | -2 | 60*
Fc1ccc(-c2cnc(-c3cccs3)o2)cc1 | 142* | 0.7 | 111 | -47 | -10 | 35
SMILES | STAT1 act | FLuc stim CS | STAT3 activator | STAT1 inh | STAT3 blocker | FLuc inh counter
O=C(NCc1ccc2c(c1)OCO2)c1ccccn1 | 99 | 1.1 | 107 | 2 | -7 | -9
CC(C)(C)NC(=O)COC(=O)/C=C/c1ccc(F)cc1 | 100 | 1 | 94 | 1 | 5 | 2
O=C(Nc1ccccc1)c1cc2ccccc2c(=O)s1 | 146* | 1 | 105 | -52 | -6 | 2
O=C(NCCc1ccc(F)cc1)c1ccc([N+](=O)[O-])cc1 | 137* | 0.8 | 92 | -40 | 17 | 19
CCOC(=O)C1CCCN(C(=S)Nc2ccc(C)cc2C)C1 (stereo not drawn) | 98 | 1.1 | 120 | 2 | -23 | -8
Cc1cnc(NC(=O)c2ccc(OCC3CCCO3)cc2)s1 (stereo not drawn) | 52 | 0 | 38 | 51* | 78* | 95*
Cc1ccc(-n2ncc3c2ncn2c(C)nnc32)cc1C | 136* | 0.9 | 92 | -39 | 10 | 14
Cc1nn(-c2ccccc2)c(N)c1-c1ccccc1 | 113 | 0.3 | 98 | -15 | 4 | 73*
Cc1cnc(NC(=O)c2ccc3c(c2)C(=O)N(Cc2ccco2)C3=O)s1 | 106 | 0.9 | 99 | -6 | 5 | 6
CN(C)c1ccc(/C=C/c2nc3ccccc3s2)cc1 | 17 | 0.1 | 14 | 91* | 108* | 93*
COc1ccc(-c2noc(CSc3ccccc3)n2)cc1OC | 130* | 1 | 115 | -32 | -12 | 0
NC(=O)C1=C[C@@H](c2csc3ccccc23)C[C@@H](OCCCCO)O1 | 92 | 1 | . | 10 | . | 2
Cn1c(=O)[nH]c(=O)c2c1nc(CN1CCN(c3cccc(Cl)c3)CC1)n2CCc1ccccc1 | 91 | 1.1 | 103 | 6 | 0 | -7
CCOC(=O)c1ccc(NC(=S)Nc2ccccn2)cc1 | 129* | 1 | 79 | -32 | 30 | 3
O=C(Cc1ccccc1[N+](=O)[O-])NCc1ccc(Cl)cc1Cl | 131* | 0.4 | 105 | -34 | -10 | 59*
COCc1nnc(NC(=O)c2ccc(OC)cc2OC)s1 | 116 | 0.4 | 77 | -17 | 30 | 56*
C/C=C/c1ccc(OCCOc2cc(C=O)ccc2OC)c(OC)c1 | 131* | 0.7 | 107 | -34 | -2 | 25
c1cncc(-c2nnc(-c3cccs3)o2)c1 | 123 | 1 | 90 | -25 | 14 | -2
CC(=O)Nc1ccc(S(=O)(=O)N(C)CC(=O)OCC(=O)c2cc(C)n(-c3ccc4c(c3)OCO4)c2C)cc1 | 102 | 1.1 | 102 | -2 | 0 | -7
Cc1cc(O)c(C=Nc2cccc(Cl)c2)c(=O)o1 | 104 | 1.1 | 109 | -4 | -11 | -6
Clc1ccccc1CSc1ncn(-c2ccccc2)n1 | 131* | 1 | 118 | -33 | -18 | 0
CC(=O)OCCCNc1cc(Sc2nc3ccccc3s2)c2nonc2c1[N+](=O)[O-] | 132* | 1 | 110 | -34 | -6 | -4
Cc1ccc(S(=O)(=O)NC(=O)c2ccc(Br)o2)cc1 | 105 | 1.1 | 99 | -6 | -2 | -6
Nc1ccccc1C(=O)/C=C/c1ccc2c(c1)OCO2 | 110 | 0.4 | 99 | -11 | -2 | 62*
O=C(/C=C/c1ccccc1O)c1ccc(Cl)cc1 | 93 | 0.8 | 135* | 6 | -34 | 18
CC1CCN(c2ncnc3ccccc23)CC1 | 96 | 1 | 76 | 5 | 31 | -3
Cc1cc(C(=O)COC(=O)c2ccc[nH]c2=O)c(C)n1-c1ccc(F)cc1 | 109 | 0.2 | 85 | -10 | 20 | 79*

Screening results as filed in PubChem BioAssay.
